Assay results reported in ChEMBL document CHEMBL3817843, “Understanding Oxadiazolothiazinone Biological Properties: Negative Inotropic Activity versus Cytochrome P450-Mediated Metabolism” (J Med Chem, 2016).
pEC50, pIC50: −log10 of the molar value.

Legend:
Left cardiac atrium [1] = assay: Negative inotropic activity in potassium depolarized guinea pig left atrium assessed as reduction in developed tension at 5 uM after 30 mins; type: functional, Cavia porcellus; design: scale not given: the % may be the effect or the level left
Left cardiac atrium [2] = assay: Negative inotropic activity in potassium depolarized guinea pig left atrium assessed as reduction in developed tension after 30 mins; type: functional; conditions: Cavia porcellus, 0.5 h
Summary of the method: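 Guinea pig left atria electrically driven at 1 Hz. EC50 taken from log concentration−response curves by Litchfield and Wilcoxon probit analysis, n = 6−7. Not calculated when the maximum effect was below 50%.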

Right cardiac atrium = assay: Negative chronotropic activity in potassium depolarized guinea pig right atrium assessed as reduction in atrial rate at 50 uM after 30 mins; type: functional, Cavia porcellus; design: scale not given: the % may be the effect or the level left
Aorta [3] = assay: Vasorelaxant activity in potassium depolarized guinea pig aorta assessed as inhibition of calcium-induced contraction at 10^-4 M after 30 mins; type: functional, Cavia porcellus; design: scale not given: the % may be the effect or the level left
Summary of the method: (§1)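 Guinea pig aortic strips depolarized with K+ (80 mM). Calcium-induced contraction measured; inhibition expressed as percent change from control, n = 3−5.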

[4] = Relaxant activity in potassium depolarized guinea pig ileum longitudinal smooth muscle assessed as inhibition of calcium-induced contraction at 10^-5 M after 30 mins; type: functional, Cavia porcellus; design: scale not given: the % may be the effect or the level left
[5] = Half life in human liver microsomes assessed as CYP-mediated compound degradation at 1 uM by LC-MS analysis
Left cardiac atrium [6] = assay: Negative inotropic activity in potassium depolarized guinea pig left atrium assessed as reduction in developed tension at 10^-6 M after 30 mins; type: functional, Cavia porcellus; design: scale not given: the % may be the effect or the level left
[7] = Relaxant activity in potassium depolarized guinea pig ileum longitudinal smooth muscle assessed as inhibition of calcium-induced contraction at 0.05 uM after 30 mins; type: functional, Cavia porcellus; design: scale not given: the % may be the effect or the level left
[8] = Relaxant activity in potassium depolarized guinea pig ileum longitudinal smooth muscle assessed as inhibition of calcium-induced contraction after 30 mins; type: functional, tissue-based; conditions: Cavia porcellus, 0.5 h
Cytochrome P450 2C19 = Cytochrome P450 2C19 (Homo sapiens, UniProt P33261); assay: Inhibition of CYP2C19 in human liver microsomes using (S)-mephenytoin as substrate after 40 mins by LC-MS analysis
Sequence of Cytochrome P450 2C19 (P33261 whole entry): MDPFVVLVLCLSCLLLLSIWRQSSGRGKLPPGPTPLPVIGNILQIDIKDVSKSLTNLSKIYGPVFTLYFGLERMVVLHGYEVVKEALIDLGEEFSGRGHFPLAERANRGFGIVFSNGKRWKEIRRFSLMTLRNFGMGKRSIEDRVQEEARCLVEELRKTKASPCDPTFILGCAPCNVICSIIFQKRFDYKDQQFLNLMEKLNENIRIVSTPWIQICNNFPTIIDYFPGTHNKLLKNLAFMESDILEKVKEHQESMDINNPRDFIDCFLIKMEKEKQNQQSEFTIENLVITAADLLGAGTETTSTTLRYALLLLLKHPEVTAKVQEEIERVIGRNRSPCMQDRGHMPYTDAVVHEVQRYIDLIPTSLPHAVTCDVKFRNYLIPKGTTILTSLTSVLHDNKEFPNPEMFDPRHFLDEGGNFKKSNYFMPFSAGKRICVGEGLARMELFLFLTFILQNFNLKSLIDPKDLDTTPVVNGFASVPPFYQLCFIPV

Cytochrome P450 2D6 = Cytochrome P450 2D6 (Homo sapiens, UniProt P10635); assay: Inhibition of CYP2D6 in human liver microsomes using dextromethorphan as substrate after 10 mins by LC-MS analysis
Sequence of Cytochrome P450 2D6 (P10635 whole entry): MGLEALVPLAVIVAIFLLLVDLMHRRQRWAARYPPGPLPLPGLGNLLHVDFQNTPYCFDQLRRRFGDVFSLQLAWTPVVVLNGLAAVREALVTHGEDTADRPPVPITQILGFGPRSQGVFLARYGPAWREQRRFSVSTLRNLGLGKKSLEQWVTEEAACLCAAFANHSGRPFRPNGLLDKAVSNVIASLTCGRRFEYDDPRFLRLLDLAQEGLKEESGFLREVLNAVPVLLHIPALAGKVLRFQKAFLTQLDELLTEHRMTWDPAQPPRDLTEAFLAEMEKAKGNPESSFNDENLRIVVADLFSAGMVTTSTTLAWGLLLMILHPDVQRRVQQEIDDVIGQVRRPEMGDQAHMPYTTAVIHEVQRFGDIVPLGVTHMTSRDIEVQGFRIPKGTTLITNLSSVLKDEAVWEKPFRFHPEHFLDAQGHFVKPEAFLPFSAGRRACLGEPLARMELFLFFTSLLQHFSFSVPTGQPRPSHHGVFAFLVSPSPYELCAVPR

Liver microsome = assay: Stability in human liver microsomes at 1 uM after 2 to 60 mins by LC-MS analysis in absence of NADPH
Cytochrome P450 1A2 = target: T1, Cytochrome P450 1A2 (Homo sapiens, UniProt P05177); assay: Inhibition of CYP1A2 in human liver microsomes using phenacetin as substrate after 30 mins by LC-MS analysis
T1 sequence (P05177 whole entry): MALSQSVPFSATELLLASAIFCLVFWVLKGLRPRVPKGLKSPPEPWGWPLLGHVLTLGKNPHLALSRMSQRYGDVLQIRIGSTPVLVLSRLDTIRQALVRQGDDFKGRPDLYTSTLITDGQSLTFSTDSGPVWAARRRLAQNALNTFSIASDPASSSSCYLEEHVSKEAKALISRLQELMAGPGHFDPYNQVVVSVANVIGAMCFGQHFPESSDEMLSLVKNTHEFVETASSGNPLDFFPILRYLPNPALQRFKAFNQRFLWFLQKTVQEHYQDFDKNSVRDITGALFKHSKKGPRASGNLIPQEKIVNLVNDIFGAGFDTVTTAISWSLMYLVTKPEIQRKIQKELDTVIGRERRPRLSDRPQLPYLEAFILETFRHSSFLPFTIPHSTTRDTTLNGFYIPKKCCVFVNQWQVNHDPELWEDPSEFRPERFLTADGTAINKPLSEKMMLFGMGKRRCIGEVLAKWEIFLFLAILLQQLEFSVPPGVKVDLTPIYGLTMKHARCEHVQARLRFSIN

Cytochrome P450 2C9 = Cytochrome P450 2C9 (Homo sapiens, UniProt P11712); assay: Inhibition of CYP2C9 in human liver microsomes using tolbutamide as substrate after 20 mins by LC-MS analysis
Sequence of Cytochrome P450 2C9 (P11712 whole entry): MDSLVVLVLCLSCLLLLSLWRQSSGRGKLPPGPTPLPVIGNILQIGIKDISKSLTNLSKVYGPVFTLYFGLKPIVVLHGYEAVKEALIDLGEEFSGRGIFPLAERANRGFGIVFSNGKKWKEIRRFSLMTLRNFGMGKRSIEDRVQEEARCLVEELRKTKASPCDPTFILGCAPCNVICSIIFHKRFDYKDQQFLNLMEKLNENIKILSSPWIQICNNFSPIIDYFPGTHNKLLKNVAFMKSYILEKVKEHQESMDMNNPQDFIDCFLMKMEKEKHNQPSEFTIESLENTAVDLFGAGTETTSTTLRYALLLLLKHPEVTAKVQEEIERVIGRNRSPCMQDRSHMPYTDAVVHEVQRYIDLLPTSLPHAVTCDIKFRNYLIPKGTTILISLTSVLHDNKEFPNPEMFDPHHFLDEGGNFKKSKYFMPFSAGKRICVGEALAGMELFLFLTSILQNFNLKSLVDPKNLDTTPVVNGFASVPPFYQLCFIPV

in vitro = conditions: human, liver microsomes
Left cardiac atrium [9] = assay: Negative inotropic activity in potassium depolarized guinea pig left atrium assessed as reduction in developed tension at 10^-5 M after 30 mins; type: functional, Cavia porcellus; design: scale not given: the % may be the effect or the level left
Aorta [10] = assay: Vasorelaxant activity in potassium depolarized guinea pig aorta assessed as inhibition of calcium-induced contraction at 50 uM after 30 mins; type: functional, Cavia porcellus; design: scale not given: the % may be the effect or the level left; summary of the method: as §1
Left cardiac atrium [11] = assay: Potency index, ratio of diltiazem EC50 to compound EC50 for negative inotropic activity against potassium depolarized guinea pig left atrium

pEC50 (Left cardiac atrium [2]) | half-life at 1 µM [5] | pIC50 [8] | pIC50 (Cytochrome P450 2C19) | pIC50 (Cytochrome P450 2D6) | Stability (Liver microsome) | pIC50 (Cytochrome P450 1A2) | pIC50 (Cytochrome P450 2C9) | microsomal CLint at 1 µM (in vitro) | SMILES | Activity (Left cardiac atrium [1]) | Activity (Right cardiac atrium) | Activity (Aorta [3]) | Activity [4] | Activity (Left cardiac atrium [6]) | Activity [7] | Activity (Left cardiac atrium [9]) | Activity (Aorta [10]) | Ratio EC50 (Left cardiac atrium [11])
7.42 | – | – | – | – | – | – | – | – | CCOC1(c2cccc(OC)c2)SC=C(C)n2c1noc2=O (stereo not drawn) | 71% | 2% | 31% | 43% | – | – | – | – | –
7.66 | 6 min | 7.77 | 5.60 | 4.90 | Stable | 5.28 | 4.87 | 278 µL/min/mg | CCOC1(c2ccc(OC)cc2)SC=C(C)n2c1noc2=O (stereo not drawn) | – | 3% | 29% | – | 76% | 86% | – | – | –
6.64 | – | – | – | – | – | – | – | – | CC1=CSC(O)(c2ccccc2)c2noc(=O)n21 (stereo not drawn) | – | 14% | – | – | – | – | 95% | 4% | 3.4
